The text below walks through data of ChEMBL document CHEMBL4765238, “Structure-Based Discovery and Optimization of Benzo[ d]isoxazole Derivatives as Potent and Selective BET Inhibitors for Potential Treatment of Castration-Resistant Prostate Cancer (CRPC)” (J Med Chem, 2018).

The structures appear in SMILES notation. Active and inactive are the calls of the source. No cut-off for these calls is given here.

The target of data set [1] is Bromodomain-containing protein 4 (Homo sapiens, UniProt O60885). Description: Binding affinity to human recombinant His6-tagged BRD4 bromodomain 1 (N44 to E168 residues) expressed in Escherichia coli BL21 (DE3) cells assessed as gibbs free energy change incubated for 1 hr by isothermal titration calorimetry.
In data set [2] the test system is CWR22R. Description: Antiproliferative activity against AR-positive human 22Rv1 cells assessed as reduction in cell viability incubated for 96 hrs by cell-titer glo assay. The format is functional, cell-based. As to conditions: 22Rv1, 96 h. A digest of the protocol:
(§1)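 Prostate cancer cells treated across a concentration range; viability read by CellTiter-Glo luminescence; experiments in triplicate; IC50 derived from the dose–response curves.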

Data set [3] concerns LNCaP. Description: Antiproliferative activity against AR-positive human LNCAP cells assessed as reduction in cell viability incubated for 96 hrs by cell-titer glo assay. The format is functional, cell-based. A digest of the protocol: as §1
The target of data set [4] is Transcription initiation factor TFIID subunit 1 (Homo sapiens) (UniProt P21675). Description: Binding affinity to human recombinant His6-tagged TAF1 bromodomain 1 (R1377 to D1503 residues) expressed in Escherichia coli BL21 (DE3) cells assessed as change in melting temperature at 200 uM incubated for 30 mins by SYPRO orange dye based thermal shift assay. A digest of the protocol:
(§2)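 Thermal shift assay measuring change in melting temperature of each isolated bromodomain module in the presence of compound versus without.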

In data set [5] the target is Histone acetyltransferase KAT2B (Homo sapiens) (UniProt Q92831). Kind of data set: Binding affinity to human recombinant His6-tagged PCAF (G715 to D831 residues) expressed in Escherichia coli BL21 (DE3) cells assessed as change in melting temperature at 200 uM incubated for 30 mins by SYPRO orange dye based thermal shift assay. The method in brief:
as §2

Data set [6] has as its target Bromodomain-containing protein 3 (Homo sapiens) (UniProt Q15059). Description: Binding affinity to human recombinant His6-tagged BRD3 bromodomain 1 (P24 to E144 residues) expressed in Escherichia coli BL21 (DE3) cells assessed as change in melting temperature at 200 uM incubated for 30 mins by SYPRO orange dye based thermal shift assay. The method in brief:
as §2

Data set [7] addresses Histone-lysine N-methyltransferase ASH1L (Homo sapiens) (UniProt Q9NR48). Kind of data set: Binding affinity to human recombinant His6-tagged ASH1L (E2433 to E2564 residues) expressed in Escherichia coli BL21 (DE3) cells assessed as change in melting temperature at 200 uM incubated for 30 mins by SYPRO orange dye based thermal shift assay. The method in brief: as §2
In data set [8] the target is Bromodomain-containing protein 2 (Homo sapiens) (UniProt P25440). Kind of data set: Binding affinity to human recombinant His6-tagged BRD2 bromodomain 1 (K77 to N194 residues) expressed in Escherichia coli BL21 (DE3) cells assessed as change in melting temperature at 200 uM incubated for 30 mins by SYPRO orange dye based thermal shift assay. A digest of the protocol:
as §2

Data set [9] concerns the target T1, Bromodomain-containing protein 9 (Homo sapiens) (UniProt Q9H8M2).
T1 sequence (whole entry): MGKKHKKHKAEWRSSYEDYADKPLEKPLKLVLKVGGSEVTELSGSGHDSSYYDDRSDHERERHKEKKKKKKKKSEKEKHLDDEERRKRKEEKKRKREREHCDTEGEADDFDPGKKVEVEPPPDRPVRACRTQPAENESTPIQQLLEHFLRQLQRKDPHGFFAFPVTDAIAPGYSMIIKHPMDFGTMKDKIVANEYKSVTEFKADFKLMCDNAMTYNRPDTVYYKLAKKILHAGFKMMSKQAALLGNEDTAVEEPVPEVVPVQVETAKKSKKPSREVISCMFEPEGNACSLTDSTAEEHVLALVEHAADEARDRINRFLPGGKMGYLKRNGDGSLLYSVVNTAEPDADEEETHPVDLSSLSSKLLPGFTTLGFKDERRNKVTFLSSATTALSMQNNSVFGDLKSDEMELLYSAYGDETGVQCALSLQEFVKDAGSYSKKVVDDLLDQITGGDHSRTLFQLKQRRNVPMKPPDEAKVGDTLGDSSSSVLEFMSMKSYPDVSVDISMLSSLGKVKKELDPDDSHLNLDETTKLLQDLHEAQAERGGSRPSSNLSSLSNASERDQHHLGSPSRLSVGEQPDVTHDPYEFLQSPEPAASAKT
Description: Binding affinity to human recombinant His6-tagged BRD9 (L14 to Q134 residues) expressed in Escherichia coli BL21 (DE3) cells assessed as change in melting temperature at 200 uM incubated for 30 mins by SYPRO orange dye based thermal shift assay. A digest of the protocol:
as §2

Data set [10] deals with CREB-binding protein (Homo sapiens) (UniProt Q92793). Kind of data set: Binding affinity to human recombinant His6-tagged CREBBP (R1081 to G1197 residues) expressed in Escherichia coli BL21 (DE3) cells assessed as change in melting temperature at 200 uM incubated for 30 mins by SYPRO orange dye based thermal shift assay. The method in brief:
as §2

In data set [11] the test system is DU-145. Kind of data set: Antiproliferative activity against AR-negative human DU-145 cells assessed as reduction in cell viability incubated for 72 hrs by cell-titer glo assay. It counts as functional, cell-based. As to conditions: DU-145, 72 h.
Data set [12] has as its system A549. Kind of data set: Antiproliferative activity against human A549 cells assessed as reduction in cell viability incubated for 72 hrs by cell-titer glo assay. It counts as functional, cell-based. As to conditions: A549, 72 h.
Data set [13] is described as follows: Toxicity in CB17/IcrHSD-Prkdc-SCID mouse xenografted with human LNCaP C4-2B cells assessed as effect on body weight at 50 mg/kg, ip administered 5 times per week for 25 days. It counts as organism-based. As to conditions: in vivo, 600 h, time 25 day. The method in brief: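 C4-2B xenograft mice randomized once tumors reached about 100 mm3. Vehicle or compound given i.p. at 50 mg/kg, five times per week, over a 25-day treatment period. Tolerability judged from body weight, tracked across treatment days, and from general behaviour.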
In general terms: Xenograft models place foreign cells or tissue in a host animal.

The subject of data set [14] is CWR22R. Kind of data set: Inhibition of colony formation in human 22Rv1 cells incubated for 14 days by crystal violet staining based assay. The format is functional, cell-based. As to conditions: dose 0.5-2 µM, time 14.0 day. The method in brief:
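22Rv1 cells cultured with vehicle (DMSO) or compound at 0.5, 1.0 or 2.0 µM for 14 days, then stained and colonies assessed.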

Data set [15] concerns U2OS. Kind of data set: Antiproliferative activity against human U2OS cells assessed as reduction in cell viability incubated for 72 hrs by cell-titer glo assay. It counts as functional, cell-based.
In data set [16] the test system is 22Rv1. Description: Inhibition of BET bromodomain in human 22Rv1 cells assessed as suppression of AR-V7 protein expression at 1 to 16 uM incubated for 48 hrs by western blot analysis. The format is cell-based. The note with it: dose 1-16 µM. Background: Immunoblotting shows a protein as a band on a membrane.
A short description of data set [17]: Cmax in Sprague-Dawley rat at 2 mg/kg, iv by LC/MS analysis. The format is ADME, organism-based. More on the design: route intravenous, dose 2 mg/kg. As to conditions: in vivo. A digest of the protocol: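 Sprague-Dawley rats dosed iv at 2 mg/kg (a separate oral arm received 10 mg/kg); plasma exposure parameters derived from the concentration–time profile.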

Data set [18] concerns HeLa. Kind of data set: Antiproliferative activity against human HeLa cells assessed as reduction in cell viability incubated for 72 hrs by cell-titer glo assay. It counts as functional, cell-based.
Data set [19] has as its system HFL1. Description: Cytotoxicity against human HFL1 cells assessed as reduction in cell viability incubated for 72 hrs by cell-titer glo assay. The format is cell-based. As to conditions: HFL1, 72 h.
In data set [20] the test system is LNCaP C4-2B. Description: Inhibition of colony formation in human LNCaP C4-2B cells at 0.5 uM incubated for 14 days by crystal violet staining based assay. It counts as functional, cell-based. The note with it: time 14.0 day. The method in brief:
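C4-2B cells cultured with vehicle (DMSO) or compound at 0.5, 1.0 or 2.0 μM for 14 days, then colonies stained and counted against vehicle.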

Chain of Bromodomain-containing protein 2 (Homo sapiens) (P25440 whole entry, looked up, the tested form may be a part): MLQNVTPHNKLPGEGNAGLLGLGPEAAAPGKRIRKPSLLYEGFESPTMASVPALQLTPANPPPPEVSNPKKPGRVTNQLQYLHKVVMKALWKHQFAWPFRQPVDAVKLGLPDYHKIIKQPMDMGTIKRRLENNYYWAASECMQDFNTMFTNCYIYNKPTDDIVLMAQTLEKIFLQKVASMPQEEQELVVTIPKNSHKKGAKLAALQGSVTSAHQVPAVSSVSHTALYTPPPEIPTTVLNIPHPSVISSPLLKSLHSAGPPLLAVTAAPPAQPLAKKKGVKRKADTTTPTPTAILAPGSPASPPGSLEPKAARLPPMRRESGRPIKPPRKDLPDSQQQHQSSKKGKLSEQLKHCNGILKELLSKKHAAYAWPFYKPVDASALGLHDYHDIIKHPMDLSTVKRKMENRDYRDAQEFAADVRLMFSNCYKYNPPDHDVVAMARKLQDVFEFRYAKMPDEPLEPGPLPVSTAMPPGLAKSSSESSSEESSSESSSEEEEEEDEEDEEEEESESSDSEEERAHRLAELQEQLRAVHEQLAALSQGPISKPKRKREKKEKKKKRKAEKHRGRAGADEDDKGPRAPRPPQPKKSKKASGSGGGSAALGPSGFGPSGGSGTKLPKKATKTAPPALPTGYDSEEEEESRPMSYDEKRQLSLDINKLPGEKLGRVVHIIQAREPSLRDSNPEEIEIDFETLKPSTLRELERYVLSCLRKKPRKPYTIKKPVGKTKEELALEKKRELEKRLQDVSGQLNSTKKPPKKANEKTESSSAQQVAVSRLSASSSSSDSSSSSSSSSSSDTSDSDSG
Chain of CREB-binding protein (Homo sapiens) (Q92793 2-2442 limits assumed): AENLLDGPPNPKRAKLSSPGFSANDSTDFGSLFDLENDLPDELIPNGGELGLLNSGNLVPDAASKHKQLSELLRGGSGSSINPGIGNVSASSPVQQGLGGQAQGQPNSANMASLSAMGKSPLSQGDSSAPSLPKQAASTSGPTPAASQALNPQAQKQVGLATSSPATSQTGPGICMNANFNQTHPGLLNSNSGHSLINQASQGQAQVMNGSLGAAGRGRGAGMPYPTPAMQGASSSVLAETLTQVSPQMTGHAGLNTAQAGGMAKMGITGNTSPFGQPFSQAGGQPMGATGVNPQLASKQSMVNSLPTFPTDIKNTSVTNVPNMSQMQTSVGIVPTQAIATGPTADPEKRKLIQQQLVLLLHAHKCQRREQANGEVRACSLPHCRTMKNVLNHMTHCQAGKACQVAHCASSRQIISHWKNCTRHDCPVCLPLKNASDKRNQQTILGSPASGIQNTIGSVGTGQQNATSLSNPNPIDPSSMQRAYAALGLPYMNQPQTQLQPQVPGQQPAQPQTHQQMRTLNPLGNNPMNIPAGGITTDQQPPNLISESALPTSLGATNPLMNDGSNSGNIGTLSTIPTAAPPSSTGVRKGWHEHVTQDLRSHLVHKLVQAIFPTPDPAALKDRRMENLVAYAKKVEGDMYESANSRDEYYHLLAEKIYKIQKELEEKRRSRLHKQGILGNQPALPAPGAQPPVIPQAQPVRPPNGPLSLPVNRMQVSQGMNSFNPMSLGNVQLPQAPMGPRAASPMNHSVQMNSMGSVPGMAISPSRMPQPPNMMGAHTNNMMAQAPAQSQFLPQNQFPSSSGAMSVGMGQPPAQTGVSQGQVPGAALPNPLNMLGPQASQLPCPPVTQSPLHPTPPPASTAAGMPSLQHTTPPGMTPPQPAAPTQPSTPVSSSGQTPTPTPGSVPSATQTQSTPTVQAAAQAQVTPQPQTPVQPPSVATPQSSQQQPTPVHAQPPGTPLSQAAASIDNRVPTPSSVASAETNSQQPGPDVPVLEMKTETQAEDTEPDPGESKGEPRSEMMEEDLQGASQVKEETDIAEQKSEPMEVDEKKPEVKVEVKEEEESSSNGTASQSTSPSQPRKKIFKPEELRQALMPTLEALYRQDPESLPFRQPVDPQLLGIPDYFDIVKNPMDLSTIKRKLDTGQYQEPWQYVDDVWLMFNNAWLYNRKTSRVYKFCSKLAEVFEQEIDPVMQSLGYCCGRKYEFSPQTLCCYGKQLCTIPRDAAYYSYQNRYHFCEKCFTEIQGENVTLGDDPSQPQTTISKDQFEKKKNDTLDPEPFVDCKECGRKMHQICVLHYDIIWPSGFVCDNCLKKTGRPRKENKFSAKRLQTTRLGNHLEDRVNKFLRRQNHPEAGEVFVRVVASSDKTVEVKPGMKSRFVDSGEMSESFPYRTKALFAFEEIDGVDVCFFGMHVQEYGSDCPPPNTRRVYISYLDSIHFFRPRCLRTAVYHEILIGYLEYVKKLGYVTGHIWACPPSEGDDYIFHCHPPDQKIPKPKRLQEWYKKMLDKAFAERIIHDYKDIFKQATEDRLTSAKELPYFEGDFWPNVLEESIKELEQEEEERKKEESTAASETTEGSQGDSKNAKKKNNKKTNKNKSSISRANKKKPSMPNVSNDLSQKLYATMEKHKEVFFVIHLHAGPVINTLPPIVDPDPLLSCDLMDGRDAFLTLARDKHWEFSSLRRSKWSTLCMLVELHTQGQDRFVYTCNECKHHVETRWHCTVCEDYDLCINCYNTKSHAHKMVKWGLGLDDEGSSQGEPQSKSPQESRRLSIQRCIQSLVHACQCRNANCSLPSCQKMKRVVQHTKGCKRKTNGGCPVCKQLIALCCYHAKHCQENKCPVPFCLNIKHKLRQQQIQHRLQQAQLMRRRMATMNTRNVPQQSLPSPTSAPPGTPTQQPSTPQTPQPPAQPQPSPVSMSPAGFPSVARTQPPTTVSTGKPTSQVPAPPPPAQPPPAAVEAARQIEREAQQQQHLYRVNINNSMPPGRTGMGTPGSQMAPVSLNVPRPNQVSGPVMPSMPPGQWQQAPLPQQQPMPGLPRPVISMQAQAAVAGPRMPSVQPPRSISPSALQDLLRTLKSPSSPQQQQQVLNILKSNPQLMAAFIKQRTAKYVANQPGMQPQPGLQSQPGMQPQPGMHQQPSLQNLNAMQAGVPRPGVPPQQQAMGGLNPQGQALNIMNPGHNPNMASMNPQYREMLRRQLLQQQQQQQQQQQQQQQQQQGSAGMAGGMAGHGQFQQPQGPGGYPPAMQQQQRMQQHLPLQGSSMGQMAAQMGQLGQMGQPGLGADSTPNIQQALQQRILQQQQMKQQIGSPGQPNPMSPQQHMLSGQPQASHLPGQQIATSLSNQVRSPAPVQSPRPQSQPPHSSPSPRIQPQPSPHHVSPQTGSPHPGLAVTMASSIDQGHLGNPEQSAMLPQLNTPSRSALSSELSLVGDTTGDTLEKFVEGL
Chain of Histone acetyltransferase KAT2B (Homo sapiens) (Q92831 whole entry, looked up, the tested form may be a part): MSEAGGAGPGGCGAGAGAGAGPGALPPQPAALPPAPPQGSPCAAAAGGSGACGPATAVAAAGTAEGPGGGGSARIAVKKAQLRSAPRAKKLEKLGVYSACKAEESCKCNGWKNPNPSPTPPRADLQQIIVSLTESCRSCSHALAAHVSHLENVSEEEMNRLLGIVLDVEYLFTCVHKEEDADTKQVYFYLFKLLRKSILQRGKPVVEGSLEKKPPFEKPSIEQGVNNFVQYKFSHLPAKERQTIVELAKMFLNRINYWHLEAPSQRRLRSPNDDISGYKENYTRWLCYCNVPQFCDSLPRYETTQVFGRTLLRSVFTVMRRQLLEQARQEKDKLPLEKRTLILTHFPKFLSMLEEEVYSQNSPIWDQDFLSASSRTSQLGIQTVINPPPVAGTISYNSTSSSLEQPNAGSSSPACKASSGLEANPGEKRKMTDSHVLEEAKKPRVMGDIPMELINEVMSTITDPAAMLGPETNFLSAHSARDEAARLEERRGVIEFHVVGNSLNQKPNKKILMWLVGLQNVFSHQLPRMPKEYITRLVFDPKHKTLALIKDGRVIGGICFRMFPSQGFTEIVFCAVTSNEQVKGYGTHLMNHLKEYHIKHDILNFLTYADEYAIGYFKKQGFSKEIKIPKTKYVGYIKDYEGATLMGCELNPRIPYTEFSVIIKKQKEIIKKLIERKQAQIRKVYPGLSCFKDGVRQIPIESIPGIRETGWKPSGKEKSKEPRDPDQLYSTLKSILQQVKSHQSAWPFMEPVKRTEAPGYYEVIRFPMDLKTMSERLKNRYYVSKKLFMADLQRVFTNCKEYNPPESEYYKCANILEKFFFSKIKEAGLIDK
Chain of Bromodomain-containing protein 3 (Homo sapiens) (Q15059 2-726 limits assumed): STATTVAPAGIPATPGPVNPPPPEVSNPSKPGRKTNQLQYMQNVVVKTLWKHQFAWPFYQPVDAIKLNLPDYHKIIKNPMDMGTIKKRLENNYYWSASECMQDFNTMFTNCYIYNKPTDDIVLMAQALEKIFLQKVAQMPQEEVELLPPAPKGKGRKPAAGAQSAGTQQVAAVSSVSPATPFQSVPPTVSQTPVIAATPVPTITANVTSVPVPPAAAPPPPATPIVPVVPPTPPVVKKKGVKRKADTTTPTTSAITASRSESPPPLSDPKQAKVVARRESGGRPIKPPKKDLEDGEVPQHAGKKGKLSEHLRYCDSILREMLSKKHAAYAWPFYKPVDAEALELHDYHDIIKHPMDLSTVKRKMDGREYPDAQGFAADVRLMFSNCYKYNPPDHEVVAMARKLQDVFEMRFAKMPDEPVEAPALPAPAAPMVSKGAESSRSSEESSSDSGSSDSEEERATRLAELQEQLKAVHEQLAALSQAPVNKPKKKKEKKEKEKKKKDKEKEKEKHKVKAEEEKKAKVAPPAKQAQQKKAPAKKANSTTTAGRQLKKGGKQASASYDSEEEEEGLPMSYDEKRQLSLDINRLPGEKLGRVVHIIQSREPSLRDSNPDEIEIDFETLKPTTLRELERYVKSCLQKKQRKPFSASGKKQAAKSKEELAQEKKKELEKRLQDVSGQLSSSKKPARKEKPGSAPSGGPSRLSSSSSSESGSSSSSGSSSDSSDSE

Broadly, the IC50 is the concentration that gives 50% inhibition. For orientation: ΔTm means the change in melting temperature against a reference sample. Take `CNc1cc2onc(C)c2cc1NS(=O)(=O)c1cc(Br)ccc1OC`: in [1], the deltaG was -9.3 kcal/mol. Further, the values for the IC50 in [2] and in data set [3] were 6.73 µM and 6.16 µM, respectively. Moreover, the ΔTm in data set [4] is -0.1 °C; in data set [5], 2.6 °C; in data set [6], 6.5 °C; in [7], -0.1 °C; in data set [8] it was 5.3 °C; in [9] it was -0.8 °C. The ΔTm in data set [10] worked out at 2.1 °C.
Broadly, the Cmax is the peak of the concentration-time curve. In the case of `COc1cc2onc(C)c2cc1NS(=O)(=O)c1cc(Br)ccc1OC`, the IC50 in [11] was over 6 µM; in data set [2] it was 1.5 µM; in data set [3], 1.06 µM; in data set [12] it was over 5 µM; in data set [15] it was over 5 µM; in data set [18] it was over 5 µM. Also, the half-maximal inhibitory concentration (IC50) in data set [19] turned out to be 18.2 µM. The deltaG in [1] is -9.7 kcal/mol. Also, the Activity result in data set [13] is “Non-Toxic”. The ΔTm in data set [4] is 0.1 °C; in [5] it was 2.7 °C; in data set [6], 8.1 °C; in data set [7], 0.3 °C; in data set [8], 5.3 °C; in [9], -0.9 °C. Further, the ΔTm in data set [10] amounted to 1.4 °C. Besides, in [14], the inhibition result is “Dose-dependent effect”. The inhibition entry in [16] and in [20] was “Active” in each case. The same molecule showed a Cmax in data set [17] of 1390 ng/mL.
Take `Cc1noc2c(Br)cc(-c3nc4ccc(N5CCOCC5)cc4n3CC3CCCCC3)cc12`: the deltaG in [1] was -9.3 kcal/mol. Further, the IC50 in data set [2] turned out to be 0.64 µM; in data set [3] it was 0.57 µM. The ΔTm in [4] is -0.6 °C; in data set [5], -0.6 °C; in data set [6] it was 8.9 °C; in data set [7] it was -0.9 °C; in [8], 6 °C; in data set [9], -0.9 °C. Besides, the ΔTm in [10] is 0 °C.
Take `Cc1noc2ccc(-c3nc4ccc(N5CCOC[C@@H]5C)cc4n3CC3CCCCC3)cc12`: the IC50 was over 6 µM in data set [11]; 0.7 µM in data set [2]; 0.47 µM in [3]; 2.5 µM in data set [12]; over 5 µM in data set [15]; over 5 µM in data set [18]. Also, the IC50 in data set [19] is 15.9 µM. Moreover, the deltaG in [1] is -9.7 kcal/mol. Moreover, in data set [13], the Activity entry is listed as “Non-Toxic”. In addition, the ΔTm in data set [4] is -0.9 °C; in [5], -0.6 °C; in [6] it was 8.7 °C; in [7] it was -0.5 °C; in data set [8], 6.3 °C; in data set [9] it was -0.8 °C. Further, the ΔTm in data set [10] came out at 0.3 °C. The inhibition entry in data set [14] was “Dose-dependent effect”. Besides, the inhibition result in data set [16] and in data set [20] was “Active” in each case. In data set [17], the peak concentration (Cmax) was 807 ng/mL.
